Drawing on ChEMBL document CHEMBL1156226, “Synthesis and structure-activity relationship studies of peptidomimetic PKB/Akt inhibitors: the significance of backbone interactions” (Bioorg Med Chem, 2010), this text covers IC50 and inhibition for 25 molecules.

The structures appear in SMILES notation. Square brackets hold non-standard residues; d marks the D form. Peptide text beside a SMILES is read from it. Gly(N-4-hydroxybenzyl) = O=C(O)CNCc1ccc(O)cc1; Gly(N-(CH2)3-guanidino) = N=C(N)NCCCNCC(=O)O; hLeu = CC(C)CC[C@H](N)C(=O)O; Nva = CCC[C@H](N)C(=O)O; Dap = NC[C@H](N)C(=O)O

For assay [1], the target named is T1, RAC-alpha serine/threonine-protein kinase (Homo sapiens, UniProt P31749). Briefly: Inhibition of PKB by radioactive kinase assay. The essentials:
(§1)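 PKB/Akt enzyme HisAPHPKBEEEFlag, partly purified in one step on Ni-NTA agarose. The radioactive kinase reaction contains 50 mM Hepes pH 7.4, 0.1 mM EGTA, 0.1% 2-mercaptoethanol, 10 mM magnesium acetate, 3 uM RPRTSSF peptide substrate, 10 uM [γ32P]ATP and 0.005 units enzyme. Inhibition is given as percent reduction of activity against a no-inhibitor control. IC50 values, with 95% confidence ranges, come from curve fitting.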

Assay [2] deals with T1, RAC-alpha serine/threonine-protein kinase. Briefly: Inhibition of PKB at 5 uM by radioactive kinase assay relative to control. An outline of the steps: as §1
Assay [3] shares this target. Briefly: Inhibition of PKB at 20 uM by radioactive kinase assay relative to control. The essentials:
as §1

For assay [4] the target is unchanged. In words: Inhibition of PKB at 100 uM by radioactive kinase assay relative to control. An outline of the steps: as §1

T1 sequence (P31749 whole entry): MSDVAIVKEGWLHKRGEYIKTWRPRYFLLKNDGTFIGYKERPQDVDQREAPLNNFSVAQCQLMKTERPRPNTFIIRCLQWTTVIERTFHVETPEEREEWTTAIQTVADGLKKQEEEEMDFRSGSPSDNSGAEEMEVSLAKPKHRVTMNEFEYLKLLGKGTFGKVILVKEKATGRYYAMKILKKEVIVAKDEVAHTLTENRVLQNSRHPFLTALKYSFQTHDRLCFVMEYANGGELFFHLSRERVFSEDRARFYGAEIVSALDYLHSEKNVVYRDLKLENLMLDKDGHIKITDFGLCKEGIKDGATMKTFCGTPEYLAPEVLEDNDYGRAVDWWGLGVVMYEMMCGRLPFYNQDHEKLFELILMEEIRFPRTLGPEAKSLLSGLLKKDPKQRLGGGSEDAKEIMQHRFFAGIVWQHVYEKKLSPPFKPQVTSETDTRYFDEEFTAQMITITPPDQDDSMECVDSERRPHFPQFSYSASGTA

The IC50 is the concentration that gives 50% inhibition. For the molecule `CCC[C@H](NC(=O)[C@H](CCCN=C(N)N)NC(=O)[C@@H]1CCCN1C(=O)[C@H](CCCN=C(N)N)NC(=O)[C@@H](N)CCCN=C(N)N)C(=O)N[C@@H](Cc1ccc(O)cc1)C(=O)N[C@@H](CN)C(=O)N[C@@H](CCC(C)C)C(N)=O`, the IC50 in assay [1] is 840 nM. Same read-out and setting: as for `CCC[C@H](NC(=O)[C@H](CCCN=C(N)N)NC(=O)[C@@H]1CCCN1C(=O)[C@@H](N)CCCN=C(N)N)C(=O)N[C@@H](Cc1ccc(O)cc1)C(=O)N[C@H](CS)C(=O)N[C@@H](CCC(C)C)C(N)=O`, the figure is 400 nM. A word on the inhibition: it is the relative decrease from the control value, in per cent. As for `CCC[C@H](NC(=O)[C@H](CCCNC(=N)N)NC(=O)[C@@H]1CCCN1C(=O)[C@H](CCCNC(=N)N)NC(=O)[C@@H](N)CCCCN)C(=O)N[C@@H](Cc1ccc(O)cc1)C(=O)N[C@@H](CN)C(=O)N[C@@H](CCC(C)C)C(N)=O`, the inhibition in assay [2] amounted to 73%; in assay [3] it was 92%. The matching figures for `CCC[C@H](NC(=O)[C@H](CCCNC(=N)N)NC(=O)[C@@H]1CCCN1C(=O)[C@H](CCCNC(=N)N)NC(=O)[C@@H](N)CCCNC(=N)N)C(=O)N[C@@H](Cc1ccc(O)cc1)C(=O)N[C@@H](CN)C(=O)N[C@@H](CCC(C)C)C(N)=O`: 88% and 96%. As for `CCC[C@H](NC(=O)[C@H](CCCNC(=N)N)NC(=O)[C@@H]1CCCN1C(=O)[C@H](CCCNC(=N)N)NC(=O)[C@H](N)CCCCN)C(=O)N[C@@H](Cc1ccc(O)cc1)C(=O)N[C@@H](CN)C(=O)N[C@@H](CCC(C)C)C(=O)O`, the inhibition in assay [3] stood at 48%. The same measure, in the same setting: the same measure for `CCC[C@H](NC(=O)[C@H](CCCNC(=N)N)NC(=O)[C@@H]1CCCN1C(=O)[C@H](CCCNC(=N)N)NC(=O)[C@H](N)CCCCN)C(=O)N[C@@H](Cc1ccc(O)cc1)C(=O)N[C@@H](CN)C(=O)N[C@@H](CCC(C)C)C(N)=O`: 3%; for `CCC[C@H](NC(=O)[C@H](CCCNC(=N)N)NC(=O)[C@@H]1CCCN1C(=O)[C@H](CCCNC(=N)N)NC(=O)[C@H](N)CCCNC(=N)N)C(=O)N[C@@H](Cc1ccc(O)cc1)C(=O)N[C@@H](CN)C(=O)N[C@@H](CCC(C)C)C(=O)O`: 69%. On the same count and under the same terms, as for `CCC[C@H](NC(=O)[C@H](CCCNC(=N)N)NC(=O)[C@@H]1CCCN1C(=O)[C@H](CCCNC(=N)N)NC(=O)[C@H](N)CCCNC(=N)N)C(=O)N[C@@H](Cc1ccc(O)cc1)C(=O)N[C@@H](CN)C(=O)N[C@@H](CCC(C)C)C(N)=O`, the figure is 40%. On to `CCC[C@H](NC(=O)[C@H](CCCNC(=N)N)NC(=O)[C@@H]1CCCN1C(=O)[C@@H](N)CCCNC(=N)N)C(=O)N(CC(=O)N[C@@H](CN)C(=O)N[C@@H](CCC(C)C)C(N)=O)Cc1ccc(O)cc1` (H-RPR[Nva][Gly(N-4-hydroxybenzyl)][Dap][hLeu]-NH2), for which the inhibition in assay [4] was 85%; in assay [2] it was 23%. The like results for `CCC[C@H](NC(=O)[C@H](CCCNC(=N)N)NC(=O)[C@@H]1CCCN1C(=O)CNCCCNC(=N)N)C(=O)N[C@@H](Cc1ccc(O)cc1)C(=O)N[C@@H](CN)C(=O)N[C@@H](CCC(C)C)C(N)=O` (H-[Gly(N-(CH2)3-guanidino)]PR[Nva]Y[Dap][hLeu]-NH2) were, in that order, 95% and 32%. On to `CCC[C@H](NC(=O)[C@H](CCCNC(=N)N)NC(=O)[C@@H]1CCCN1C(=O)[C@@H](N)CCCNC(=N)N)C(=O)N[C@@H](Cc1ccc(O)cc1)C(=O)N[C@@H](CN)C(=O)N(C)[C@@H](CCC(C)C)C(N)=O` (HELM PEPTIDE1{R.P.R.[Nva].Y.[NC[C@H](N[*:1])C(=O)[*:2]].[CC(C)CC[C@@H](C(=O)[*:2])N(C)[*:1]].[am]}$$$$V2.0), for which the values for the inhibition in assay [4] and in assay [2] were 86% and 5%, respectively. The matching figures for `CCC[C@H](NC(=O)[C@H](CCCNC(=N)N)NC(=O)[C@@H]1CCCN1C(=O)[C@@H](N)CCCNC(=N)N)C(=O)N[C@@H](Cc1ccc(O)cc1)C(=O)N[C@@H](CN)C(=O)N[C@@H](CCC(C)C)C(=O)O` (HELM PEPTIDE1{R.P.R.[Nva].Y.[NC[C@H](N[*:1])C(=O)[*:2]].[CC(C)CC[C@H](N[*:1])C(=O)O]}$$$$V2.0): 95% and 51%. The like results for `CCC[C@H](NC(=O)[C@H](CCCNC(=N)N)NC(=O)[C@@H]1CCCN1C(=O)[C@@H](N)CCCNC(=N)N)C(=O)N(C)[C@@H](Cc1ccc(O)cc1)C(=O)N[C@@H](CN)C(=O)N[C@@H](CCC(C)C)C(N)=O` (HELM PEPTIDE1{R.P.R.[Nva].[meY].[NC[C@H](N[*:1])C(=O)[*:2]].[CC(C)CC[C@H](N[*:1])C(=O)[*:2]].[am]}$$$$V2.0) were, in that order, 88% and 13%. The like results for `CCC[C@H](NC(=O)[C@H](CCCNC(=N)N)N(C)C(=O)[C@@H]1CCCN1C(=O)[C@@H](N)CCCNC(=N)N)C(=O)N[C@@H](Cc1ccc(O)cc1)C(=O)N[C@@H](CN)C(=O)N[C@@H](CCC(C)C)C(N)=O` (HELM PEPTIDE1{R.P.[meR].[Nva].Y.[NC[C@H](N[*:1])C(=O)[*:2]].[CC(C)CC[C@H](N[*:1])C(=O)[*:2]].[am]}$$$$V2.0) were, in that order, 92% and 39%.

As for `CCC[C@H](NC(=O)[C@H](CCCNC(=N)N)NC(=O)[C@@H]1CCCN1C(=O)[C@H](CCCNC(=N)N)NC(=O)[C@H](CCCCN)NC(C)=O)C(=O)N[C@@H](Cc1ccc(O)cc1)C(=O)N[C@@H](CN)C(=O)N[C@@H](CCC(C)C)C(=O)O` (HELM PEPTIDE1{[ac].K.R.P.R.[Nva].Y.[NC[C@H](N[*:1])C(=O)[*:2]].[CC(C)CC[C@H](N[*:1])C(=O)O]}$$$$V2.0), in assay [3], the inhibition was found to be 46%. Take `CCC[C@H](NC(=O)[C@H](CCCNC(=N)N)NC(=O)[C@@H]1CCCN1C(=O)[C@H](CCCNC(=N)N)NC(=O)[C@H](CCCCN)NC(C)=O)C(=O)N[C@@H](Cc1ccc(O)cc1)C(=O)N[C@@H](CN)C(=O)N[C@@H](CCC(C)C)C(N)=O` (HELM PEPTIDE1{[ac].K.R.P.R.[Nva].Y.[NC[C@H](N[*:1])C(=O)[*:2]].[CC(C)CC[C@H](N[*:1])C(=O)[*:2]].[am]}$$$$V2.0): the inhibition in assay [2] came to 61%; in assay [3] it was 85%. Take `CCC[C@H](NC(=O)[C@H](CCCNC(=N)N)NC(=O)[C@@H]1CCCN1C(=O)[C@H](CCCNC(=N)N)NC(C)=O)C(=O)N[C@@H](Cc1ccc(O)cc1)C(=O)N(C)[C@@H](CN)C(=O)N[C@@H](CCC(C)C)C(N)=O` (HELM PEPTIDE1{[ac].R.P.R.[Nva].Y.[CN([C@@H](CN)C(=O)[*:2])[*:1]].[CC(C)CC[C@H](N[*:1])C(=O)[*:2]].[am]}$$$$V2.0): the inhibition in assay [4] was found to be 33%. With `CCC[C@H](NC(=O)[C@H](CCCNC(=N)N)NC(=O)[C@@H]1CCCN1C(=O)[C@H](CCCNC(=N)N)NC(C)=O)C(=O)N[C@@H](Cc1ccc(O)cc1)C(=O)N[C@@H](CN)C(=O)N(C)[C@@H](CCC(C)C)C(=O)O` (HELM PEPTIDE1{[ac].R.P.R.[Nva].Y.[NC[C@H](N[*:1])C(=O)[*:2]].[CC(C)CC[C@@H](C(=O)O)N(C)[*:1]]}$$$$V2.0), the inhibition in assay [4] was determined as 1%. The same measure, in the same setting: the same measure for `CCC[C@H](NC(=O)[C@H](CCCNC(=N)N)NC(=O)[C@@H]1CCCN1C(=O)[C@H](CCCNC(=N)N)NC(C)=O)C(=O)N[C@@H](Cc1ccc(O)cc1)C(=O)N[C@@H](CN)C(=O)N(C)[C@@H](CCC(C)C)C(N)=O` (HELM PEPTIDE1{[ac].R.P.R.[Nva].Y.[NC[C@H](N[*:1])C(=O)[*:2]].[CC(C)CC[C@@H](C(=O)[*:2])N(C)[*:1]].[am]}$$$$V2.0): 29%; for `CCC[C@H](NC(=O)[C@H](CCCNC(=N)N)NC(=O)[C@@H]1CCCN1C(=O)[C@H](CCCNC(=N)N)NC(C)=O)C(=O)N[C@@H](Cc1ccc(O)cc1)C(=O)N[C@@H](CN)C(=O)N[C@@H](CCC(C)C)C(=O)O` (HELM PEPTIDE1{[ac].R.P.R.[Nva].Y.[NC[C@H](N[*:1])C(=O)[*:2]].[CC(C)CC[C@H](N[*:1])C(=O)O]}$$$$V2.0): 66%. `CCC[C@H](NC(=O)[C@H](CCCNC(=N)N)NC(=O)[C@@H]1CCCN1C(=O)[C@H](CCCNC(=N)N)NC(C)=O)C(=O)N[C@@H](Cc1ccc(O)cc1)C(=O)N[C@@H](CN)C(=O)N[C@@H](CCC(C)C)C(N)=O` (HELM PEPTIDE1{[ac].R.P.R.[Nva].Y.[NC[C@H](N[*:1])C(=O)[*:2]].[CC(C)CC[C@H](N[*:1])C(=O)[*:2]].[am]}$$$$V2.0): the inhibition came to 92% in assay [4] and 45% in assay [2]. `CCC[C@H](NC(=O)[C@H](CCCNC(=N)N)NC(=O)[C@@H]1CCCN1C(=O)[C@H](CCCNC(=N)N)NC(C)=O)C(=O)N[C@@H](Cc1ccc(O)cc1)C(=O)N[C@@H](CN)C(=O)N(CC(=O)O)CC(C)CC` (stereo partly specified) (HELM PEPTIDE1{[ac].R.P.R.[Nva].Y.[NC[C@H](N[*:1])C(=O)[*:2]].[CCC(C)CN(CC(=O)O)[*:1]]}$$$$V2.0): the inhibition in assay [4] came to 4%.

For `CCC[C@H](NC(=O)[C@H](CCCNC(=N)N)NC(=O)[C@@H]1CCCN1C(=O)[C@H](CCCNC(=N)N)NC(C)=O)C(=O)N[C@@H](Cc1ccc(O)cc1)C(=O)N[C@@H](CN)C(=O)N(CC(N)=O)CC(C)CC` (stereo partly specified) (HELM PEPTIDE1{[ac].R.P.R.[Nva].Y.[NC[C@H](N[*:1])C(=O)[*:2]].[CCC(C)CN(CC(=O)[*:2])[*:1]].[am]}$$$$V2.0), in assay [4], the inhibition amounted to 1%. Take `CCC[C@H](NC(=O)[C@H](CCCNC(=N)N)NC(=O)[C@@H]1CCCN1C(=O)[C@H](CCCNC(=N)N)NC(C)=O)C(=O)N(C)[C@@H](Cc1ccc(O)cc1)C(=O)N[C@@H](CN)C(=O)N[C@@H](CCC(C)C)C(N)=O` (HELM PEPTIDE1{[ac].R.P.R.[Nva].[meY].[NC[C@H](N[*:1])C(=O)[*:2]].[CC(C)CC[C@H](N[*:1])C(=O)[*:2]].[am]}$$$$V2.0): the inhibition in assay [4] stood at 40%. Regarding `CCC[C@H](NC(=O)[C@H](CCCNC(=N)N)NC(=O)[C@@H]1CCCN1C(=O)[C@H](CCCNC(=N)N)NC(=O)[C@H](CCCNC(=N)N)NC(C)=O)C(=O)N[C@@H](Cc1ccc(O)cc1)C(=O)N[C@@H](CN)C(=O)N[C@@H](CCC(C)C)C(N)=O` (HELM PEPTIDE1{[ac].R.R.P.R.[Nva].Y.[NC[C@H](N[*:1])C(=O)[*:2]].[CC(C)CC[C@H](N[*:1])C(=O)[*:2]].[am]}$$$$V2.0), the inhibition turned out to be 83% in assay [2] and 94% in assay [3].
